Reference: ChEMBL document CHEMBL1142169, “In vitro antibacterial activity of the pyrrolopyrazolyl-substituted oxazolidinone RWJ-416457” (2007)
Converted amounts (≈) assume the structure as drawn.

Legend:
Format in all cases: functional
Streptococcus pneumoniae [1] = assay: Antibacterial activity against macrolide-resistant Streptococcus pneumoniae
Summary of the method: (§1)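 MIC by CLSI (formerly NCCLS) broth microdilution for aerobically growing bacteria.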

Moraxella catarrhalis = assay: Antibacterial activity against Moraxella catarrhalis
Summary of the method: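 MIC determined by the CLSI (formerly NCCLS) broth microdilution procedure for aerobically growing bacteria.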

Streptococcus pyogenes = assay: Antibacterial activity against macrolide-resistant Streptococcus pyogenes; summary of the method: as §1
Streptococcus pneumoniae [2] = assay: Antibacterial activity against penicillin-resistant Streptococcus pneumoniae; summary of the method: as §1
[3] = test system: Mycoplasmoides pneumoniae; assay: Antibacterial activity against Mycoplasma pneumoniae
Summary of the method: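 Microbroth MIC following Waites et al. Isolates were titred in SP4 glucose broth by serial 10-fold dilution to count color changing units. Drug was serially diluted in antibiotic-free SP4 glucose broth and inoculated at 104 CCU/ml, then incubated at 35°C until control wells changed color. The MIC was the lowest concentration preventing color change.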

Streptococcus pneumoniae [4] = assay: Antibacterial activity against Streptococcus pneumoniae; summary of the method: as §1
Enterococcus faecium = assay: Antibacterial activity against linezolid-susceptible Enterococcus faecium; summary of the method: as §1
Staphylococcus [5] = assay: Antibacterial activity against coagulase-negative staphylococci; summary of the method: as §1
Legionella pneumophila = assay: Antibacterial activity against Legionella pneumophila
Summary of the method: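 L. pneumophila broth microdilution. Inoculum suspended in buffered yeast extract broth and added to wells holding serial antibiotic dilutions. Incubated aerobically at 34°C to 36°C for 48 h. MIC taken as the lowest concentration inhibiting visible growth.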

Staphylococcus [6] = assay: Antibacterial activity against methicillin-resistant coagulase-negative staphylococci; summary of the method: as §1
Enterococcus faecalis [7] = assay: Antibacterial activity against linezolid-susceptible Enterococcus faecalis; summary of the method: as §1
Staphylococcus aureus [8] = assay: Antibacterial activity against methicillin-susceptible Staphylococcus aureus; summary of the method: as §1
Staphylococcus aureus [9] = assay: Antibacterial activity against vancomycin-intermediate methicillin-resistant Staphylococcus aureus; summary of the method: as §1
Staphylococcus aureus [10] = assay: Antibacterial activity against Staphylococcus aureus; summary of the method: as §1
Staphylococcus [11] = assay: Antibacterial activity against methicillin-susceptible coagulase-negative staphylococci; summary of the method: as §1
Staphylococcus aureus [12] = assay: Antibacterial activity against community-acquired methicillin-resistant Staphylococcus aureus; summary of the method: as §1
Streptococcus pneumoniae [13] = assay: Antibacterial activity against fluoroquinolone-resistant Streptococcus pneumoniae; summary of the method: as §1
Staphylococcus aureus [14] = assay: Antibacterial activity against methicillin-resistant Staphylococcus aureus; summary of the method: as §1
Staphylococcus aureus [15] = assay: Antibacterial activity against methicillin-resistant Staphylococcus aureus OC 2878 by time kill experiments
Summary of the method: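 Time-kill by CLSI methodology with drug at four times the MIC against MRSA OC 2878, alongside a drug-free control culture. Viable counts were followed over time.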

Enterococcus faecalis [16] = assay: Antibacterial activity against Enterococcus faecalis ATCC 51922 by time kill experiments
Summary of the method: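 Time-kill curves run per CLSI methodology, with drug at four times the MIC measured for the isolate. Growth in drug-containing medium was followed alongside a drug-free control medium over time.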

CC[C@H]1OC(=O)[C@H](C)[C@@H](O[C@H]2C[C@@](C)(OC)[C@@H](O)[C@H](C)O2)[C@H](C)[C@@H](O[C@@H]2O[C@H](C)C[C@H](N(C)C)[C@H]2O)[C@](C)(O)C[C@@H](C)C(=O)[C@H](C)[C@@H](O)[C@]1(C)O [ERYTHROMYCIN]
MIC50 (Streptococcus pneumoniae [1]): 4 µg/mL (≈ 5.45 µM) | MIC90 (Streptococcus pneumoniae [1]): > 16 µg/mL | MIC50 (Moraxella catarrhalis): 0.25 µg/mL (≈ 0.341 µM) | MIC90 (Moraxella catarrhalis): 0.25 µg/mL (≈ 0.341 µM) | MIC50 (Streptococcus pyogenes): 8 µg/mL (≈ 10.9 µM) | MIC90 (Streptococcus pyogenes): > 16 µg/mL

CC(=O)NC[C@H]1CN(c2ccc(N3CCOCC3)c(F)c2)C(=O)O1 [LINEZOLID]
MIC50 (Streptococcus pneumoniae [2]): 1 µg/mL (≈ 2.96 µM) | MIC90 (Streptococcus pneumoniae [2]): 1 µg/mL (≈ 2.96 µM) | MIC50 [3]: > 64 µg/mL | MIC90 [3]: > 64 µg/mL | MIC50 (Streptococcus pneumoniae [4]): 1 µg/mL (≈ 2.96 µM) | MIC90 (Streptococcus pneumoniae [4]): 1 µg/mL (≈ 2.96 µM) | MIC50 (Enterococcus faecium): 2 µg/mL (≈ 5.93 µM) | MIC90 (Enterococcus faecium): 4 µg/mL (≈ 11.9 µM) | MIC50 (Staphylococcus [5]): 2 µg/mL (≈ 5.93 µM) | MIC90 (Staphylococcus [5]): 2 µg/mL (≈ 5.93 µM) | MIC50 (Streptococcus pneumoniae [1]): 1 µg/mL (≈ 2.96 µM) | MIC90 (Streptococcus pneumoniae [1]): 1 µg/mL (≈ 2.96 µM) | MIC50 (Legionella pneumophila): 4 µg/mL (≈ 11.9 µM) | MIC90 (Legionella pneumophila): 16 µg/mL (≈ 47.4 µM) | MIC50 (Moraxella catarrhalis): 8 µg/mL (≈ 23.7 µM) | MIC90 (Moraxella catarrhalis): 8 µg/mL (≈ 23.7 µM) | MIC50 (Staphylococcus [6]): 2 µg/mL (≈ 5.93 µM) | MIC90 (Staphylococcus [6]): 2 µg/mL (≈ 5.93 µM) | MIC50 (Enterococcus faecalis [7]): 2 µg/mL (≈ 5.93 µM) | MIC90 (Enterococcus faecalis [7]): 2 µg/mL (≈ 5.93 µM) | MIC50 (Staphylococcus aureus [8]): 2 µg/mL (≈ 5.93 µM) | MIC90 (Staphylococcus aureus [8]): 4 µg/mL (≈ 11.9 µM) | MIC50 (Staphylococcus aureus [9]): 1 µg/mL (≈ 2.96 µM) | MIC90 (Staphylococcus aureus [9]): 4 µg/mL (≈ 11.9 µM) | MIC50 (Staphylococcus aureus [10]): 4 µg/mL (≈ 11.9 µM) | MIC90 (Staphylococcus aureus [10]): 4 µg/mL (≈ 11.9 µM) | MIC50 (Staphylococcus [11]): 1 µg/mL (≈ 2.96 µM) | MIC90 (Staphylococcus [11]): 2 µg/mL (≈ 5.93 µM) | MIC50 (Staphylococcus aureus [12]): 4 µg/mL (≈ 11.9 µM) | MIC90 (Staphylococcus aureus [12]): 4 µg/mL (≈ 11.9 µM) | MIC50 (Streptococcus pneumoniae [13]): 0.5 µg/mL (≈ 1.48 µM) | MIC90 (Streptococcus pneumoniae [13]): 1 µg/mL (≈ 2.96 µM) | MIC50 (Streptococcus pyogenes): 1 µg/mL (≈ 2.96 µM) | MIC90 (Streptococcus pyogenes): 2 µg/mL (≈ 5.93 µM) | MIC50 (Staphylococcus aureus [14]): 4 µg/mL (≈ 11.9 µM) | MIC90 (Staphylococcus aureus [14]): 4 µg/mL (≈ 11.9 µM)

C[C@H]1COc2c(N3CCN(C)CC3)c(F)cc3c(=O)c(C(=O)O)cn1c23.C[C@H]1COc2c(N3CCN(C)CC3)c(F)cc3c(=O)c(C(=O)O)cn1c23.O [LEVOFLOXACIN]
MIC50 [3]: 0.5 µg/mL | MIC90 [3]: 1 µg/mL | MIC50 (Legionella pneumophila): 0.12 µg/mL | MIC90 (Legionella pneumophila): 0.5 µg/mL | MIC50 (Streptococcus pneumoniae [13]): 16 µg/mL | MIC90 (Streptococcus pneumoniae [13]): > 16 µg/mL

CC(=O)NC[C@H]1CN(c2ccc(N3Cc4cn(C)nc4C3)c(F)c2)C(=O)O1
MIC50 (Streptococcus pneumoniae [2]): 0.5 µg/mL (≈ 1.34 µM) | MIC90 (Streptococcus pneumoniae [2]): 0.5 µg/mL (≈ 1.34 µM) | MIC50 [3]: 16 µg/mL (≈ 42.9 µM) | MIC90 [3]: 32 µg/mL (≈ 85.7 µM) | MIC50 (Streptococcus pneumoniae [4]): 0.5 µg/mL (≈ 1.34 µM) | MIC90 (Streptococcus pneumoniae [4]): 0.5 µg/mL (≈ 1.34 µM) | MIC50 (Enterococcus faecium): 1 µg/mL (≈ 2.68 µM) | MIC90 (Enterococcus faecium): 1 µg/mL (≈ 2.68 µM) | MIC50 (Staphylococcus [5]): 0.5 µg/mL (≈ 1.34 µM) | MIC90 (Staphylococcus [5]): 1 µg/mL (≈ 2.68 µM) | MIC50 (Streptococcus pneumoniae [1]): 0.5 µg/mL (≈ 1.34 µM) | MIC90 (Streptococcus pneumoniae [1]): 0.5 µg/mL (≈ 1.34 µM) | MIC50 (Legionella pneumophila): 4 µg/mL (≈ 10.7 µM) | MIC90 (Legionella pneumophila): 8 µg/mL (≈ 21.4 µM) | MIC50 (Moraxella catarrhalis): 2 µg/mL (≈ 5.36 µM) | MIC90 (Moraxella catarrhalis): 4 µg/mL (≈ 10.7 µM) | MIC50 (Staphylococcus [6]): 0.5 µg/mL (≈ 1.34 µM) | MIC90 (Staphylococcus [6]): 1 µg/mL (≈ 2.68 µM) | MIC50 (Enterococcus faecalis [7]): 0.5 µg/mL (≈ 1.34 µM) | MIC90 (Enterococcus faecalis [7]): 1 µg/mL (≈ 2.68 µM) | MIC50 (Staphylococcus aureus [8]): 1 µg/mL (≈ 2.68 µM) | MIC90 (Staphylococcus aureus [8]): 2 µg/mL (≈ 5.36 µM) | MIC (Staphylococcus aureus [15]): 1 µg/mL (≈ 2.68 µM) | MIC50 (Staphylococcus aureus [9]): 0.5 µg/mL (≈ 1.34 µM) | MIC90 (Staphylococcus aureus [9]): 2 µg/mL (≈ 5.36 µM) | MIC (Enterococcus faecalis [16]): 1 µg/mL (≈ 2.68 µM) | MIC50 (Staphylococcus aureus [10]): 1 µg/mL (≈ 2.68 µM) | MIC90 (Staphylococcus aureus [10]): 2 µg/mL (≈ 5.36 µM) | MIC50 (Staphylococcus [11]): 0.5 µg/mL (≈ 1.34 µM) | MIC90 (Staphylococcus [11]): 0.5 µg/mL (≈ 1.34 µM) | MIC50 (Staphylococcus aureus [12]): 1 µg/mL (≈ 2.68 µM) | MIC90 (Staphylococcus aureus [12]): 2 µg/mL (≈ 5.36 µM) | MIC50 (Streptococcus pneumoniae [13]): 0.5 µg/mL (≈ 1.34 µM) | MIC90 (Streptococcus pneumoniae [13]): 0.5 µg/mL (≈ 1.34 µM) | MIC50 (Streptococcus pyogenes): 0.5 µg/mL (≈ 1.34 µM) | MIC90 (Streptococcus pyogenes): 0.5 µg/mL (≈ 1.34 µM) | MIC50 (Staphylococcus aureus [14]): 1 µg/mL (≈ 2.68 µM) | MIC90 (Staphylococcus aureus [14]): 2 µg/mL (≈ 5.36 µM)

Cc1onc(-c2ccccc2)c1C(=O)N[C@@H]1C(=O)N2[C@@H]1SC(C)(C)[C@@H]2C(=O)O [OXACILLIN]
MIC50 (Staphylococcus [5]): > 16 µg/mL | MIC90 (Staphylococcus [5]): > 16 µg/mL | MIC50 (Staphylococcus [6]): > 16 µg/mL | MIC90 (Staphylococcus [6]): > 16 µg/mL | MIC50 (Staphylococcus aureus [9]): > 32 µg/mL | MIC90 (Staphylococcus aureus [9]): > 32 µg/mL | MIC50 (Staphylococcus [11]): 0.12 µg/mL (≈ 0.299 µM) | MIC90 (Staphylococcus [11]): 0.25 µg/mL (≈ 0.623 µM) | MIC50 (Staphylococcus aureus [12]): 32 µg/mL (≈ 79.7 µM) | MIC90 (Staphylococcus aureus [12]): 32 µg/mL (≈ 79.7 µM) | MIC50 (Staphylococcus aureus [14]): > 32 µg/mL | MIC90 (Staphylococcus aureus [14]): > 32 µg/mL

CN[C@H](CC(C)C)C(=O)N[C@H]1C(=O)N[C@@H](CC(N)=O)C(=O)N[C@H]2C(=O)N[C@H]3C(=O)N[C@H](C(=O)N[C@H](C(=O)O)c4cc(O)cc(O)c4-c4cc3ccc4O)[C@H](O)c3ccc(c(Cl)c3)Oc3cc2cc(c3O[C@@H]2O[C@H](CO)[C@@H](O)[C@H](O)[C@H]2O[C@H]2C[C@](C)(N)[C@H](O)[C@H](C)O2)Oc2ccc(cc2Cl)[C@H]1O [VANCOMYCIN]
MIC50 (Enterococcus faecium): > 16 µg/mL | MIC90 (Enterococcus faecium): > 16 µg/mL | MIC50 (Staphylococcus [5]): 2 µg/mL (≈ 1.38 µM) | MIC90 (Staphylococcus [5]): 4 µg/mL (≈ 2.76 µM) | MIC50 (Staphylococcus [6]): 2 µg/mL (≈ 1.38 µM) | MIC90 (Staphylococcus [6]): 4 µg/mL (≈ 2.76 µM) | MIC50 (Enterococcus faecalis [7]): 4 µg/mL (≈ 2.76 µM) | MIC90 (Enterococcus faecalis [7]): > 16 µg/mL | MIC50 (Staphylococcus aureus [8]): 1 µg/mL (≈ 0.69 µM) | MIC90 (Staphylococcus aureus [8]): 2 µg/mL (≈ 1.38 µM) | MIC50 (Staphylococcus aureus [9]): 4 µg/mL (≈ 2.76 µM) | MIC90 (Staphylococcus aureus [9]): 8 µg/mL (≈ 5.52 µM) | MIC50 (Staphylococcus aureus [10]): 1 µg/mL (≈ 0.69 µM) | MIC90 (Staphylococcus aureus [10]): 4 µg/mL (≈ 2.76 µM) | MIC50 (Staphylococcus [11]): 2 µg/mL (≈ 1.38 µM) | MIC90 (Staphylococcus [11]): 4 µg/mL (≈ 2.76 µM) | MIC50 (Staphylococcus aureus [12]): 1 µg/mL (≈ 0.69 µM) | MIC90 (Staphylococcus aureus [12]): 1 µg/mL (≈ 0.69 µM) | MIC50 (Staphylococcus aureus [14]): 1 µg/mL (≈ 0.69 µM) | MIC90 (Staphylococcus aureus [14]): 4 µg/mL (≈ 2.76 µM)

CC1(C)S[C@@H]2[C@H](NC(=O)Cc3ccccc3)C(=O)N2[C@H]1C(=O)O [PENICILLIN G]
MIC50 (Streptococcus pneumoniae [2]): 2 µg/mL (≈ 5.98 µM) | MIC90 (Streptococcus pneumoniae [2]): 4 µg/mL (≈ 12 µM)
